Results reported in ChEMBL document CHEMBL5696442, “Discovery of type II inhibitors of TGFβ-activated kinase 1 (TAK1) and mitogen-activated protein kinase kinase kinase kinase 2 (MAP4K2)” (J Med Chem, 2015).

Experiments:
[1] = biological target: Serine/threonine-protein kinase WNK2 (Homo sapiens) (UniProt Q9Y3S1); assay: Inhibition of Wnk2 ATP Loop labeling site in human A-375 cells at 0.05 uM by KiNativ Profiling analysis relative to control; assay type: cell-based
[2] = biological target: Dual specificity mitogen-activated protein kinase kinase 1 (Homo sapiens) (UniProt Q02750); assay: Inhibition of MAP2K1 Lys2 labeling site harbouring DVKPSNILVNSR in human A-375 cells at 0.05 uM by KiNativ Profiling analysis relative to control; assay type: cell-based
[3] = biological target: Ephrin type-A receptor 2 (Homo sapiens, UniProt P29317); assay: Inhibition of EphA2 (unknown origin) ACT labeling site by KiNativ Profiling analysis
[4] = biological target: Mitogen-activated protein kinase 7 (Homo sapiens) (UniProt Q13164); assay: Inhibition of Erk5 Lys2 labeling site in human A-375 cells at 0.5 uM by KiNativ Profiling analysis relative to control; assay type: cell-based
Summary of the method: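 Live A375 melanoma cells were treated with compound at 0.5 or 5 μM, then lysed. Lysates were labeled with a lysine-reactive ATP or ADP-biotin probe. The read-out was protection of each kinase probe-labeling site from labeling, relative to control.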

[5] = biological target: Dual specificity mitogen-activated protein kinase kinase 1 (Homo sapiens) (UniProt Q02750); assay: Inhibition of MAP2K1 Lys2 labeling site harbouring DVKPSNILVNSR in human A-375 cells at 0.5 uM by KiNativ Profiling analysis relative to control; assay type: cell-based
[6] = biological target: Serine/threonine-protein kinase 26 (Homo sapiens) (UniProt Q9P289); assay: Inhibition of MST4 ACT labeling site in human A-375 cells at 0.05 uM by KiNativ Profiling analysis relative to control; assay type: cell-based
[7] = Inhibition of p70S6K ATP Loop labeling site harbouring GGYGKVFQVR in human A-375 cells at 0.05 uM by KiNativ Profiling analysis relative to control; settings: condition cancer
[8] = Inhibition of p70S6K ATP Loop labeling site harbouring DLKPENIMLNHQGHVK in human A-375 cells at 0.05 uM by KiNativ Profiling analysis relative to control; settings: condition cancer
[9] = biological target: Cyclin-dependent kinase 17 (Homo sapiens) (UniProt Q00537); assay: Inhibition of PCTAIRE2 Lys2 labeling site in human A-375 cells at 0.5 uM by KiNativ Profiling analysis relative to control; assay type: cell-based
[10] = biological target: eIF-2-alpha kinase GCN2 (Homo sapiens) (UniProt Q9P2K8); assay: Inhibition of GCN2 domain2 Lys2 labeling site in human A-375 cells at 5 uM by KiNativ Profiling analysis relative to control; assay type: cell-based
[11] = biological target: Ribosomal protein S6 kinase alpha-3 (Homo sapiens) (UniProt P51812); assay: Inhibition of RSK2 domain2 Protein Kinase Domain in human A-375 cells at 0.5 uM by KiNativ Profiling analysis relative to control; assay type: cell-based
Summary of the method: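 Live A375 melanoma cells treated with compound at 5 or 0.5 μM, then lysed. Lysate kinases were labeled with a lysine-reactive ATP or ADP-biotin probe. Inhibition was read as protection of labeling sites from the probe.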

[12] = biological target: Cyclin-dependent kinase 4 (Homo sapiens) (UniProt P11802); assay: Inhibition of CDK4 Lys2 labeling site in human A-375 cells at 5 uM by KiNativ Profiling analysis relative to control; assay type: cell-based
Summary of the method: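 Live A375 melanoma cells were treated with compound at 5 or 0.5 μM. The cells were then lysed, and the lysates were labeled with a lysine-reactive ATP or ADP-biotin acyl probe (KiNativ). Inhibition is the compound's protection of each kinase labeling-site peptide from probe labeling, relative to untreated control.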

[13] = biological target: T1, Serine/threonine-protein kinase Nek9 (Homo sapiens) (UniProt Q8TD19); assay: Inhibition of NEK9 Lys2 labeling site in human A-375 cells at 0.05 uM by KiNativ Profiling analysis relative to control; assay type: cell-based
T1 sequence (whole entry): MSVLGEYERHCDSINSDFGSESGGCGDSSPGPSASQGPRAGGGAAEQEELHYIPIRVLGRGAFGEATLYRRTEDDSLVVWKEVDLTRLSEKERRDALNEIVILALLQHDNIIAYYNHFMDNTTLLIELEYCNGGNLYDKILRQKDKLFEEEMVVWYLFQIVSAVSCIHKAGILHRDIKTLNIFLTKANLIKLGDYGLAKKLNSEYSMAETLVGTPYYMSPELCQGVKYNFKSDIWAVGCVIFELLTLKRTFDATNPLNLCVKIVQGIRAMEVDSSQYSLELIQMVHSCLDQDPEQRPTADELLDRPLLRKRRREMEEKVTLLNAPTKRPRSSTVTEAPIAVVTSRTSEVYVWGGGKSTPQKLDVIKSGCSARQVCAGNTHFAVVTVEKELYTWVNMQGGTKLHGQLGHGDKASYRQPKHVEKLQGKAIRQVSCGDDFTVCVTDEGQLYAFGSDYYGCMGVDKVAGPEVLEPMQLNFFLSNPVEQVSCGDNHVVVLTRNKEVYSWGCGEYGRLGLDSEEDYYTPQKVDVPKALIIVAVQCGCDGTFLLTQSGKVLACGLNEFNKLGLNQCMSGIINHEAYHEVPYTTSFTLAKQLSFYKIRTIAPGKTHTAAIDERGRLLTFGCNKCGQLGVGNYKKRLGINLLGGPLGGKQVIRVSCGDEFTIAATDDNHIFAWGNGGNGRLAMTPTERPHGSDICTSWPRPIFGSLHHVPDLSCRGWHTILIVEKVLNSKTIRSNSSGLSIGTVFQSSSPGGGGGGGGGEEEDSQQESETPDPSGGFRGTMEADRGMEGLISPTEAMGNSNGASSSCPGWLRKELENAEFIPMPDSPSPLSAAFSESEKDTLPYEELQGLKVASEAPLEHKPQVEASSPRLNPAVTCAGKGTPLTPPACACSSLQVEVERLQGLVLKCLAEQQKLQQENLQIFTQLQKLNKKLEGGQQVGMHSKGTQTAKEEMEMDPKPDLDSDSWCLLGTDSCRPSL

[14] = biological target: Serine/threonine-protein kinase Nek7 (Homo sapiens) (UniProt Q8TDX7); assay: Inhibition of NEK7 Lys2 labeling site in human A-375 cells at 0.05 uM by KiNativ Profiling analysis relative to control; assay type: cell-based
[15] = biological target: T1, Serine/threonine-protein kinase Nek9 (Homo sapiens); assay: Inhibition of NEK9 Lys1 labeling site harbouring RTEDDSLVVWKEVDLTR in human A-375 cells at 5 uM by KiNativ Profiling analysis relative to control; assay type: cell-based
[16] = biological target: Cyclin-dependent kinase 17 (Homo sapiens) (UniProt Q00537); assay: Inhibition of PCTAIRE2 Lys1 labeling site harbouring SKLTENLVALKEIRLEHEEGAPCTAIR in human A-375 cells at 0.5 uM by KiNativ Profiling analysis relative to control; assay type: cell-based
[17] = biological target: Serine/threonine-protein kinase 25 (Homo sapiens) (UniProt O00506); assay: Inhibition of YSK1 ACT labeling site in human A-375 cells at 0.05 uM by KiNativ Profiling analysis relative to control; assay type: cell-based
[18] = biological target: Mitogen-activated protein kinase kinase kinase 1 (Homo sapiens) (UniProt Q13233); assay: Inhibition of MAP3K1 Lys2 labeling site in human A-375 cells at 0.05 uM by KiNativ Profiling analysis relative to control; assay type: cell-based

Sequence of Cyclin-dependent kinase 17 (Homo sapiens) (Q00537 whole entry, looked up, the tested form may be a part): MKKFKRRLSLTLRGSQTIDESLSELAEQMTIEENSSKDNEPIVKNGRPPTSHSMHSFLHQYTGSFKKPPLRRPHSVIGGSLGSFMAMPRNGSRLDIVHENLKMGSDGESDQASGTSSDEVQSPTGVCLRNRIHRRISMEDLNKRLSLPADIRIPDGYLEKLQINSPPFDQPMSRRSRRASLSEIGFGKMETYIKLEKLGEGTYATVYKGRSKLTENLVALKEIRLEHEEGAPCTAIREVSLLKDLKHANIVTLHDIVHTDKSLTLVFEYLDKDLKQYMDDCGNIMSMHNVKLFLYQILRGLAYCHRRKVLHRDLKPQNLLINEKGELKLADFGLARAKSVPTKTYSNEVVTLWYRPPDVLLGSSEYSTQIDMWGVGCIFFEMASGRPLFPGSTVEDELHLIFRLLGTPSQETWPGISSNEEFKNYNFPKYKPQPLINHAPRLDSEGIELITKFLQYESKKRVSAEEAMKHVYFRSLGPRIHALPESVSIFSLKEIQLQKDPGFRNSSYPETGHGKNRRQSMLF
Sequence of Dual specificity mitogen-activated protein kinase kinase 1 (Homo sapiens) (Q02750 whole entry): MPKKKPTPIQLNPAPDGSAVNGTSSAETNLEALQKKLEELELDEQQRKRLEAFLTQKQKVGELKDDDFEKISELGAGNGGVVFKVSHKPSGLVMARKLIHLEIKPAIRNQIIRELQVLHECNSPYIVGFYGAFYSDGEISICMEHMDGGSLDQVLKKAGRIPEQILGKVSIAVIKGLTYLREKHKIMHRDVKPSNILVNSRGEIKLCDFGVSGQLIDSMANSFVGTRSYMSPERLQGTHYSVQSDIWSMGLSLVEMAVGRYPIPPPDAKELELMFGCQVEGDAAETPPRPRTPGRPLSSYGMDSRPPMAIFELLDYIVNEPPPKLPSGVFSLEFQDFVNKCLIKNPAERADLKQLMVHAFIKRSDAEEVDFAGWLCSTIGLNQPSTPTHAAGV
Sequence of Ephrin type-A receptor 2 (P29317 whole entry): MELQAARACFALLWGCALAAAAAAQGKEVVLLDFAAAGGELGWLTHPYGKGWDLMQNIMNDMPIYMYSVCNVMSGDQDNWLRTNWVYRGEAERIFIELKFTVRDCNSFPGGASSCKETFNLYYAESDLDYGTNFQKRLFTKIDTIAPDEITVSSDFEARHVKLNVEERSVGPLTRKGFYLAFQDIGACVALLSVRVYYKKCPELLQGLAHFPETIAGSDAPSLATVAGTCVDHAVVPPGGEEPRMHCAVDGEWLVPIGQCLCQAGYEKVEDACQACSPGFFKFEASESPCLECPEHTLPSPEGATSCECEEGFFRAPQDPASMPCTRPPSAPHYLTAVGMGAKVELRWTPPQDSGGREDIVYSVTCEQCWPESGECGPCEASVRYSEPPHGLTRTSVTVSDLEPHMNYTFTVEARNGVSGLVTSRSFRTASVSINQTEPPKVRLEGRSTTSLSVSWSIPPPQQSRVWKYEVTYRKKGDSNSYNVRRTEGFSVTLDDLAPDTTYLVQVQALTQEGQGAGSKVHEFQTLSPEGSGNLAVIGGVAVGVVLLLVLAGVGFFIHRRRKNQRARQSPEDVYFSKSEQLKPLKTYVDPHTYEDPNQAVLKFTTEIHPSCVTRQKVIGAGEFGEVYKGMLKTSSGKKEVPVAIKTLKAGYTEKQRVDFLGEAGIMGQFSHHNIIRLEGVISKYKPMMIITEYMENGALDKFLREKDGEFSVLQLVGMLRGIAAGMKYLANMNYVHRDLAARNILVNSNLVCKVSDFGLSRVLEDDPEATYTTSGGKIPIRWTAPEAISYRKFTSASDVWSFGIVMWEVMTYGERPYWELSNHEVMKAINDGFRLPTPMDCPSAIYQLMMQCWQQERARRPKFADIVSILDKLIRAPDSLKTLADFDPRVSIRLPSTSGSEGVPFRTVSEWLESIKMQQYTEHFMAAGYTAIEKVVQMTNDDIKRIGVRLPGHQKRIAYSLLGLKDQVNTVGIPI
Sequence of eIF-2-alpha kinase GCN2 (Homo sapiens) (Q9P2K8 whole entry, the tested form may be a part): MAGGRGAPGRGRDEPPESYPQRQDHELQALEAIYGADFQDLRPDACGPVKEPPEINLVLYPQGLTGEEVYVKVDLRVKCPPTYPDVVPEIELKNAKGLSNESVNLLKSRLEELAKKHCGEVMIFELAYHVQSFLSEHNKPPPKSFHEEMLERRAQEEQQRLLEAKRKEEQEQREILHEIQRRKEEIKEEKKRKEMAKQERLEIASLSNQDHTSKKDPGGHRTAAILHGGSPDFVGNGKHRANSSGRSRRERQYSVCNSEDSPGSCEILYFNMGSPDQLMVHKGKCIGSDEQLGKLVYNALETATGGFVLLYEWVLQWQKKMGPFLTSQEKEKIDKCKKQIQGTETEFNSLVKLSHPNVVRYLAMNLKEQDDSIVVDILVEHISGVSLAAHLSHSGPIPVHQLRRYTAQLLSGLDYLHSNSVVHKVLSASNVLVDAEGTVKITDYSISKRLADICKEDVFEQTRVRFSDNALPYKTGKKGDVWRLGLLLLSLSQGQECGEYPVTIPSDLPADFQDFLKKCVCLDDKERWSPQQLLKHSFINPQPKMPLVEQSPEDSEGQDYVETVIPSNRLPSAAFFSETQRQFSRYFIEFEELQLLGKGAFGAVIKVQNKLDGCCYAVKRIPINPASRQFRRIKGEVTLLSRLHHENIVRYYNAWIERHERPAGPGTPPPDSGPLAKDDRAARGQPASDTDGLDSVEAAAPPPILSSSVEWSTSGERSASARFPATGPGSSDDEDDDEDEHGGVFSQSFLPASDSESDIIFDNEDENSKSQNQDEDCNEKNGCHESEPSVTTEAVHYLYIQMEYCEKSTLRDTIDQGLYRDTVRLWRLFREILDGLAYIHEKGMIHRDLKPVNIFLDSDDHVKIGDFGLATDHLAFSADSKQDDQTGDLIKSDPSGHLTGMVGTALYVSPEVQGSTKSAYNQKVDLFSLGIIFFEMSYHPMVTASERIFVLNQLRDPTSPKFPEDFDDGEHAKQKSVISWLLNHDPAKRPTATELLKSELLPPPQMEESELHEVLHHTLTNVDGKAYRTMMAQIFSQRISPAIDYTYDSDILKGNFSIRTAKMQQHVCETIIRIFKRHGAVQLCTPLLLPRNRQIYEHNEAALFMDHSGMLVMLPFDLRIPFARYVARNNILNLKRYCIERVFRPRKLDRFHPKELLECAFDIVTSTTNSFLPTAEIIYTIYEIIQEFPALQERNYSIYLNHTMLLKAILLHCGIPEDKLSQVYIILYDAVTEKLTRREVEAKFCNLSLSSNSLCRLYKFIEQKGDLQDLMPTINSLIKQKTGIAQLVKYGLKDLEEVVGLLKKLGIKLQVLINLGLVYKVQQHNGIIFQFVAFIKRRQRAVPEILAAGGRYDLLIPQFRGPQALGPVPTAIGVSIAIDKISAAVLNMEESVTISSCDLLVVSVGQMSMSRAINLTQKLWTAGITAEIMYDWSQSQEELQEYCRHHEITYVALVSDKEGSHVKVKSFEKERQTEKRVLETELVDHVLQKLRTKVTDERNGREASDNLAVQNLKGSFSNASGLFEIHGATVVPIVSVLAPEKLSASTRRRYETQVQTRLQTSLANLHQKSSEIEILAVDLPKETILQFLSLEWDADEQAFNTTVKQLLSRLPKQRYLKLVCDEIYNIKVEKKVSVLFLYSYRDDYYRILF
Sequence of Serine/threonine-protein kinase Nek7 (Homo sapiens) (Q8TDX7 whole entry, looked up): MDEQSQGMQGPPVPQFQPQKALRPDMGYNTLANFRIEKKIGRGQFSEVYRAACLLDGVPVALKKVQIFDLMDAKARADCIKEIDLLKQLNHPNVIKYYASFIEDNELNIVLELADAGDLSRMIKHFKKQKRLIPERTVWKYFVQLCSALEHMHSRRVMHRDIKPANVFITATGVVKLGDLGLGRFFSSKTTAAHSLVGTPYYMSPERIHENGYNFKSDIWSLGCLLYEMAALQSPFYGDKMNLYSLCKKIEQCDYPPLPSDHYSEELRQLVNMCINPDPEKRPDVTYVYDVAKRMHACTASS
Sequence of Ribosomal protein S6 kinase alpha-3 (Homo sapiens) (P51812 whole entry, the tested form may be a part): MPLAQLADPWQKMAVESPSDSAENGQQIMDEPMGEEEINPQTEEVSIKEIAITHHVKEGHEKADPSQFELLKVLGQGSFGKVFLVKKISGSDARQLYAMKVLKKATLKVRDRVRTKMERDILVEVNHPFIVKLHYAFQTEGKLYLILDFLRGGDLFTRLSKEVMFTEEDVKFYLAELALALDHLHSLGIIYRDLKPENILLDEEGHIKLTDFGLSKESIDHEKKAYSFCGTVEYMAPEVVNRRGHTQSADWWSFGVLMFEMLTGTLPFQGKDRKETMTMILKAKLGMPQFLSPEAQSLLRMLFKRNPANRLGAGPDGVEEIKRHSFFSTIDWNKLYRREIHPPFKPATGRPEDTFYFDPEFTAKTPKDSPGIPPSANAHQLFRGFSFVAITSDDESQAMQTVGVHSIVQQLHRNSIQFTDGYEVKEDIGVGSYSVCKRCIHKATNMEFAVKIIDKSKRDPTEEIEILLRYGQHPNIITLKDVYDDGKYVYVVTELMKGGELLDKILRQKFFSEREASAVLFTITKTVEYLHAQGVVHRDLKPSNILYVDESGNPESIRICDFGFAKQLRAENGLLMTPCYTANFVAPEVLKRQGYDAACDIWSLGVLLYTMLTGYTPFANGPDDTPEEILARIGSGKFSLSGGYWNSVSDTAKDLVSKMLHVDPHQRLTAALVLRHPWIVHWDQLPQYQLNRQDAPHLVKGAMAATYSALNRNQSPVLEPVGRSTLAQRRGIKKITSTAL
Sequence of Serine/threonine-protein kinase 26 (Homo sapiens) (Q9P289 2-416 limits assumed): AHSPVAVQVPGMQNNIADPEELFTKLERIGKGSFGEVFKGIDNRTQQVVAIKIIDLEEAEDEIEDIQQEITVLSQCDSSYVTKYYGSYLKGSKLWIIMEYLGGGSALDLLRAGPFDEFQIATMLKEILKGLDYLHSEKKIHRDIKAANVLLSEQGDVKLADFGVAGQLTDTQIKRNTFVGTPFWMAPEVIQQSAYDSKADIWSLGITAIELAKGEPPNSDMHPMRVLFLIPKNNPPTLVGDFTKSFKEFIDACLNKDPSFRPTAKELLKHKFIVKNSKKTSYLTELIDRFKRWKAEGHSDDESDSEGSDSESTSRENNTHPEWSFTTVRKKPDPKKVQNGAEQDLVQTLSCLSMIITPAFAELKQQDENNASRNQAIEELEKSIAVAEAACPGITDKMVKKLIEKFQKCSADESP

Row | SMILES | inhibition [1] [%] | inhibition [2] [%] | IC50 [3] [nM] | inhibition [4] [%] | inhibition [5] [%] | inhibition [6] [%] | inhibition at 0.05 µM [7] [%] | inhibition at 0.05 µM [8] [%] | inhibition [9] [%] | inhibition [10] [%] | inhibition [11] [%] | inhibition [12] [%] | inhibition [13] [%] | inhibition [14] [%] | inhibition [15] [%] | inhibition [16] [%] | inhibition [17] [%] | inhibition [18] [%]
1 | CCN1CCN(Cc2ccc(NC(=O)c3ccc(C)c(/C=C/c4cnc5[nH]ccc5c4OC)c3)cc2C(F)(F)F)CC1 | 5 | -8.3 | 77 | 14 | 1.8 | 13.5 | -14.4 | -14.4 | 29.6 | 83.3 | -4.1 | 6.7 | 2 | 5.8 | 21 | 2.4 | 13.5 | 23.1
2 | CCN1CCN(Cc2ccc(NC(=O)c3ccc(C)c(Oc4ccnc5[nH]ccc45)c3)cc2C(F)(F)F)CC1 | 2.4 | 6.1 | 773 | 6.8 | -3.9 | 22.4 | 18.9 | 18.9 | 54.6 | 44.3 | 7.2 | 2.9 | 4.2 | 10.6 | -3.9 | 6.9 | 22.4 | 16.8
